Assay results published in ChEMBL document CHEMBL1158482, “Dopamine D2, D3, and D4 selective phenylpiperazines as molecular probes to explore the origins of subtype specific receptor binding” (J Med Chem, 2009).

Key:
Assay type in all cases: cell-based
[1] = target: T1, D(4) dopamine receptor (Homo sapiens, UniProt P21917); test: Displacement of [3H]spiperone from wild type human cloned dopamine D4 receptor expressed in HEK293 cells
T1 sequence (P21917 whole entry): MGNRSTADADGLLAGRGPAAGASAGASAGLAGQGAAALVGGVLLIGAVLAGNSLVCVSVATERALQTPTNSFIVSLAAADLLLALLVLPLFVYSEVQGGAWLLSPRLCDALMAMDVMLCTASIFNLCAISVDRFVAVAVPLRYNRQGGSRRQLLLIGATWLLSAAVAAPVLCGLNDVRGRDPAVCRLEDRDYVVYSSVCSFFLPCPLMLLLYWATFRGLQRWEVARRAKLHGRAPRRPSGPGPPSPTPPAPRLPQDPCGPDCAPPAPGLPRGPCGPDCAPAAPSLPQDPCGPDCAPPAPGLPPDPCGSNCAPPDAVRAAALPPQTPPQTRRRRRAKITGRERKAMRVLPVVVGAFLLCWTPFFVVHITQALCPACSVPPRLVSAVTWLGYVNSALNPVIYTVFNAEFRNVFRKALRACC

[2] = tested on: HEK293; test: Selectivity ratio of Ki for human cloned dopamine D2L receptor D3.32E mutant to Ki for wild type human cloned dopamine D2L receptor expressed in HEK293 cells
In short: (§1)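 Wild-type or mutant receptor cDNA transiently transfected into HEK-293 cells, which were grown in MEM with 10% FBS at 37 °C and 5% CO2 and harvested 48 h after transfection. Membranes were homogenised and pelleted at 50000g. Competition against [3H]spiperone (0.1-0.7 nM final) used 20-200 μg/mL protein. Ki was derived from EC50, 2-18 independent experiments in triplicate. Ratios are mutant Ki over wild-type Ki.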

[3] = tested on: HEK293; test: Selectivity ratio of Ki for human cloned dopamine D2L receptor V2.61F mutant to Ki for wild type human cloned dopamine D2L receptor expressed in HEK293 cells; in short: as §1
[4] = tested on: HEK293; test: Selectivity ratio of Ki for human cloned dopamine D2L receptor L2.64F mutant to Ki for wild type human cloned dopamine D2L receptor expressed in HEK293 cells; in short: as §1
[5] = tested on: HEK293; test: Selectivity ratio of Ki for human cloned dopamine D2L receptor FV3.28,3.29LM mutant to Ki for wild type human cloned dopamine D2L receptor expressed in HEK293 cells; in short: as §1
[6] = tested on: HEK293; test: Selectivity ratio of Ki for human cloned dopamine D2L receptor V2.61F/FV3.28,3.29LM mutant to Ki for wild type human cloned dopamine D2L receptor expressed in HEK293 cells; in short: as §1
[7] = tested on: HEK293; test: Selectivity ratio of Ki for human cloned dopamine D2L receptor E181V/I183S mutant to Ki for wild type human cloned dopamine D2L receptor expressed in HEK293 cells; in short: as §1
[8] = tested on: HEK293; test: Selectivity ratio of Ki for human cloned dopamine D2L receptor H6.55A mutant to Ki for wild type human cloned dopamine D2L receptor expressed in HEK293 cells; in short: as §1
[9] = tested on: HEK293; test: Selectivity ratio of Ki for human cloned dopamine D2L receptor H6.55F mutant to Ki for wild type human cloned dopamine D2L receptor expressed in HEK293 cells; in short: as §1
[10] = tested on: HEK293; test: Selectivity ratio of Ki for human cloned dopamine D3 receptor D3.32E mutant to Ki for wild type human cloned dopamine D3 receptor expressed in HEK293 cells; in short: as §1
[11] = tested on: HEK293; test: Selectivity ratio of Ki for human cloned dopamine D3 receptor V2.61F mutant to Ki for wild type human cloned dopamine D3 receptor expressed in HEK293 cells; in short: as §1
[12] = tested on: HEK293; test: Selectivity ratio of Ki for human cloned dopamine D3 receptor L2.64F mutant to Ki for wild type human cloned dopamine D3 receptor expressed in HEK293 cells; in short: as §1
[13] = tested on: HEK293; test: Selectivity ratio of Ki for human cloned dopamine D3 receptor FV3.28,3.29LM mutant to Ki for wild type human cloned dopamine D3 receptor expressed in HEK293 cells; in short: as §1
[14] = tested on: HEK293; test: Selectivity ratio of Ki for human cloned dopamine D3 receptor V2.61F/FV3.28,3.29LM mutant to Ki for wild type human cloned dopamine D3 receptor expressed in HEK293 cells; in short: as §1
[15] = tested on: HEK293; test: Selectivity ratio of Ki for human cloned dopamine D3 receptor V180E/S182I mutant to Ki for wild type human cloned dopamine D3 receptor expressed in HEK293 cells; in short: as §1
[16] = tested on: HEK293; test: Selectivity ratio of Ki for human cloned dopamine D3 receptor H6.55A mutant to Ki for wild type human cloned dopamine D3 receptor expressed in HEK293 cells; in short: as §1
[17] = target: T2, D(2) dopamine receptor (Homo sapiens, UniProt P14416); test: Displacement of [3H]spiperone from human cloned dopamine D2L receptor expressed in CHO cells
T2 sequence (P14416 whole entry): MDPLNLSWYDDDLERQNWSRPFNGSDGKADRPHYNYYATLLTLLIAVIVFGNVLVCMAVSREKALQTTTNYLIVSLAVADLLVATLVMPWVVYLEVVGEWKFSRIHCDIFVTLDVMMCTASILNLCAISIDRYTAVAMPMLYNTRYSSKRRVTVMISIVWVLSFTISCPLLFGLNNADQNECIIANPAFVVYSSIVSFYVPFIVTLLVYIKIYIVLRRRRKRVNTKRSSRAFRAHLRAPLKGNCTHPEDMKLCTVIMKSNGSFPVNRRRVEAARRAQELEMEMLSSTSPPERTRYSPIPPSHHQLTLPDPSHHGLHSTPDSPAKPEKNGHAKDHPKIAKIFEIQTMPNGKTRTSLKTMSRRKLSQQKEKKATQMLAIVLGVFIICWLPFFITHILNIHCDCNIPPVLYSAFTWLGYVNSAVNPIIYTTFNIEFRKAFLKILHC

[18] = target: T3, D(3) dopamine receptor (Homo sapiens, UniProt P35462); test: Displacement of [3H]spiperone from human cloned dopamine D3 receptor expressed in CHO cells
T3 sequence (P35462 whole entry): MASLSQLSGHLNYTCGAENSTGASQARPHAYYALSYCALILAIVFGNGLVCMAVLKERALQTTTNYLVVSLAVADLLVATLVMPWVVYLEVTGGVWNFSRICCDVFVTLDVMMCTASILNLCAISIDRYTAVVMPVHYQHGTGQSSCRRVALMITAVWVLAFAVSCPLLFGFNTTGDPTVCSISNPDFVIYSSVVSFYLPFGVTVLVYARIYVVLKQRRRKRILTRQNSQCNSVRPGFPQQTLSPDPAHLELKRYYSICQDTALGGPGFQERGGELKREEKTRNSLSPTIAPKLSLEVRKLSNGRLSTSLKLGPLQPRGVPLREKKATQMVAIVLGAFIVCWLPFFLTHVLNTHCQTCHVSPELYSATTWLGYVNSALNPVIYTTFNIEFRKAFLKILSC

[19] = target: T1, D(4) dopamine receptor; test: Displacement of [3H]spiperone from human cloned dopamine D4 receptor expressed in CHO cells
In short: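 Membranes from CHO cells stably expressing human D4 (Bmax 700-1800 fmol/mg). Curves fit by nonlinear regression, sigmoid model giving IC50 and slope; Ki ± SEM from 2-9 experiments in triplicate.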

[20] = tested on: CHO; test: Selectivity ratio of Ki for human cloned dopamine D2L receptor to Ki for human cloned dopamine D3 receptor expressed in CHO cells
[21] = tested on: CHO; test: Selectivity ratio of Ki for human cloned dopamine D2L receptor to Ki for human cloned dopamine D4 receptor expressed in CHO cells
[22] = target: T2, D(2) dopamine receptor; test: Displacement of [3H]spiperone from wild type human cloned dopamine D2L receptor expressed in HEK293 cells
[23] = Displacement of [3H]spiperone from human cloned dopamine D2L receptor D3.32E mutant expressed in HEK293 cells
In short: (§2)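 Wild-type or mutant receptor cDNA transiently transfected into HEK-293 cells (CaHPO4 or TransIT-293), grown in MEM with 10% FBS at 37 °C, 5% CO2, harvested 48 h post-transfection. Membranes prepared by homogenization and spin at 50000g.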

[24] = Displacement of [3H]spiperone from human cloned dopamine D2L receptor V2.61F mutant expressed in HEK293 cells; in short: as §2
[25] = Displacement of [3H]spiperone from human cloned dopamine D2L receptor L2.64F mutant expressed in HEK293 cells; in short: as §2
[26] = Displacement of [3H]spiperone from human cloned dopamine D2L receptor FV3.28,3.29LM mutant expressed in HEK293 cells; in short: as §2
[27] = Displacement of [3H]spiperone from human cloned dopamine D2L receptor V2.61F/FV3.28,3.29LM mutant expressed in HEK293 cells; in short: as §2
[28] = target: D(2) dopamine receptor (Homo sapiens, UniProt P14416, E181V/I183S); test: Displacement of [3H]spiperone from human cloned dopamine D2L receptor E181V/I183S mutant expressed in HEK293 cells; in short: as §1
D(2) dopamine receptor (Homo sapiens, UniProt P14416, E181V/I183S), sequence (P14416 whole entry E181V/I183S): as the sequence (P14416 whole entry) above, with E181V, I183S counted along it

[29] = Displacement of [3H]spiperone from human cloned dopamine D2L receptor H6.55A mutant expressed in HEK293 cells; in short: as §2
[30] = Displacement of [3H]spiperone from human cloned dopamine D2L receptor H6.55F mutant expressed in HEK293 cells; in short: as §2
[31] = target: T3, D(3) dopamine receptor; test: Displacement of [3H]spiperone from wild type human cloned dopamine D3 receptor expressed in HEK293 cells
[32] = target: D(3) dopamine receptor (Homo sapiens, UniProt P35462, D110E); test: Displacement of [3H]spiperone from human cloned dopamine D3 receptor D3.32E mutant expressed in HEK293 cells
D(3) dopamine receptor (Homo sapiens, UniProt P35462, D110E), sequence (P35462 as listed by the source D110E): as the sequence (P35462 whole entry) above, with G9S, D110E counted along it

[33] = target: D(3) dopamine receptor (Homo sapiens, UniProt P35462, V87F); test: Displacement of [3H]spiperone from human cloned dopamine D3 receptor V2.61F mutant expressed in HEK293 cells
D(3) dopamine receptor (Homo sapiens, UniProt P35462, V87F), sequence (P35462 as listed by the source V87F): as the sequence (P35462 whole entry) above, with G9S, V87F counted along it

[34] = target: T3, D(3) dopamine receptor; test: Displacement of [3H]spiperone from human cloned dopamine D3 receptor L2.64F mutant expressed in HEK293 cells
[35] = target: T3, D(3) dopamine receptor; test: Displacement of [3H]spiperone from human cloned dopamine D3 receptor FV3.28,3.29LM mutant expressed in HEK293 cells
[36] = target: D(3) dopamine receptor (Homo sapiens, UniProt P35462, F106L/V107M/V87F); test: Displacement of [3H]spiperone from human cloned dopamine D3 receptor V2.61F/FV3.28,3.29LM mutant expressed in HEK293 cells
D(3) dopamine receptor (Homo sapiens, UniProt P35462, F106L/V107M/V87F), sequence (P35462 as listed by the source V87F/F106L/V107M): as the sequence (P35462 whole entry) above, with G9S, V87F, F106L, V107M counted along it

[37] = target: D(3) dopamine receptor (Homo sapiens, UniProt P35462, S182I/V180E); test: Displacement of [3H]spiperone from human cloned dopamine D3 receptor V180E/S182I mutant expressed in HEK293 cells
D(3) dopamine receptor (Homo sapiens, UniProt P35462, S182I/V180E), sequence (P35462 as listed by the source V180E/S182I): as the sequence (P35462 whole entry) above, with G9S, V180E, S182I counted along it

[38] = target: D(3) dopamine receptor (Homo sapiens, UniProt P35462, H349A); test: Displacement of [3H]spiperone from human cloned dopamine D3 receptor H6.55A mutant expressed in HEK293 cells
D(3) dopamine receptor (Homo sapiens, UniProt P35462, H349A), sequence (P35462 as listed by the source H349A): as the sequence (P35462 whole entry) above, with G9S, H349A counted along it

Compound	Ratio Ki [3]	Ratio Ki [5]	Ratio Ki [6]	Ratio Ki [8]	Ratio Ki [11]	Ratio Ki [13]	Ratio Ki [14]	Ki [17] [nM]	Ki [18] [nM]	Ki [19] [nM]	Ratio Ki [20]	Ratio Ki [21]	Ki [22] [nM]	Ki [23] [nM]	Ki [24] [nM]	Ki [25] [nM]	Ki [26] [nM]	Ki [27] [nM]	Ki [29] [nM]	Ki [30] [nM]	other results
CSc1ccccc1N1CCN(CCCNC(=O)c2cnn3ccccc23)CC1	45	16	9	0.05	29	12	0.31	1.4	18	8.8	0.08	0.16	2.2	160	100	660	35	20	0.1	17	Ki [1]: 26 nM; Ratio Ki [2]: 74; Ratio Ki [4]: 303; Ratio Ki [7]: 12; Ratio Ki [9]: 7.7; Ratio Ki [10]: 25; Ratio Ki [12]: 17; Ratio Ki [15]: 0.13; Ratio Ki [16]: 0.5; Ki [28]: 26 nM; Ki [31]: 26 nM; Ki [32]: 650 nM; Ki [33]: 740 nM; Ki [34]: 740 nM; Ki [35]: 430 nM; Ki [36]: 320 nM; Ki [37]: 8 nM; Ki [38]: 3.4 nM
Clc1ccc(N2CCN(CCCCCc3cc4ccccn4n3)CC2)cc1	3.3	4.9	2.1	0.74	8.8	2.4	5.1	160	370	46	0.43	3.5	220		740		1100	470	170		Ki [31]: 220 nM; Ki [33]: 1900 nM; Ki [35]: 530 nM; Ki [36]: 1100 nM
COc1ccccc1N1CCN(CCCNC(=O)c2cnn3ccccc23)CC1														720	450	390	110	83	1.6	69	
